mIAP activ – activators of mouse IAP, primary screen, biochemical, luminescence, uHTS | intestinal alkaline phosphatase [Mus musculus] | muIAP, CDP-Star luminescence, 30 min; stronger effect = higher value; 1 = vehicle-only enzyme signal, 0 = enzyme-free wells | activation factor at 10 µM | actives 0.24% (n = 330,000) | AID 2805, 2010;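 active = activation factor of at least 2 at 20 µM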
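Assay system: mouse IAP enzyme; reagent: chemiluminescent substrate CDP-Star; dosing: test compounds delivered from DMSO solution; schedule: 30 min at room temperature; measured by: luminescence from enzymatic CDP-Star hydrolysis; controls: DMSO-only wells and no-enzyme negative control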
hIAP block – human IAP inhibitors, primary screen, biochemical, luminescence, uHTS; Intestinal-type alkaline phosphatase (Homo sapiens), P09923; inhibition, % at 10 µM; purified IAP, CDP-Star luminescence, 30 min; actives 0.12% (n = 330,000);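 active = inhibition reaching a set limit with compound at 10 µM in the primary screen, cut at about 35% in these data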;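 also: plate controls were DMSO wells with enzyme for no effect and no-enzyme buffer wells for full effect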
Target sequence (P09923 whole entry, looked up): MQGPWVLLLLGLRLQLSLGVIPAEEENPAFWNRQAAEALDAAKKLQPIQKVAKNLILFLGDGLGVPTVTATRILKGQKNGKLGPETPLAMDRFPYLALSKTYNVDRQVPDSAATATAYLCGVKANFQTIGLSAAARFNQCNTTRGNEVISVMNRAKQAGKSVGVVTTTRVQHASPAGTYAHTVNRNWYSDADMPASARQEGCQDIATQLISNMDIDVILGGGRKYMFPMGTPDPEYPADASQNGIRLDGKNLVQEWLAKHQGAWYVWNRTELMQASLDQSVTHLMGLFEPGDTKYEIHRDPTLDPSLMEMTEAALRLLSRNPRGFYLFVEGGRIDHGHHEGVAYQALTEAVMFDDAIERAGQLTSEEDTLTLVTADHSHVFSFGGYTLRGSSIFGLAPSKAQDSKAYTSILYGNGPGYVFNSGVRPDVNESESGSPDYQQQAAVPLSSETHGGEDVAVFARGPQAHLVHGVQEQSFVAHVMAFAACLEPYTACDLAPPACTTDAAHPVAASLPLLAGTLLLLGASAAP
hIAP act – human IAP activators, primary screen, biochemical, luminescence, uHTS; activation factor at 10 µM; actives 0.16% (n = 330,000); Intestinal-type alkaline phosphatase (Homo sapiens), P09923; purified human IAP, CDP-Star luminescence, 30 min; stronger effect = higher value; 1 = vehicle-only enzyme, 0 = enzyme-free background;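 active = activation factor of the enzyme at least 2-fold when tested at 20 µM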
bIAP inh – bovine intestinal alkaline phosphatase inhibitors, primary screen, selectivity assay for TNAP inhibitor project, biochemical, bovine IAP, CDP-star luminescence. purified bovine IAP, 30 min. 190,000 tested, under 10 active. inhibition, % at 20 µM. alkaline phosphatase, intestinal [Bos taurus];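 active = over 50% inhibition of intestinal alkaline phosphatase at 20 µM in the single-dose screen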
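Assay system – bovine IAP enzyme · Quantity – bovine IAP at 1/65,000,000 final dilution · Detection – CDP-star luminescence signal · Times – 30 min reaction at room temperature · Also added – CDP-star substrate at 30 µM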
bIAP activator – bovine intestinal alkaline phosphatase activators, primary screen, biochemical, bovine IAP, CDP-star luminescence; alkaline phosphatase, intestinal [Bos taurus]; purified bovine IAP, 30 min; stronger effect = higher value; fold of DMSO-control signal, blank-subtracted; activation factor at 20 µM; actives 0.17% (n = 200,000);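 active = activation factor of 2 or more at 20 µM, a signal rise over negative controls twice the positive control's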
mIAP block – inhibitors of mouse IAP, primary screen, biochemical, luminescence, uHTS. purified mouse IAP, CDP-Star luminescence, 30 min. intestinal alkaline phosphatase [Mus musculus]. AID 2806, 2010. actives 0.2% (n = 330,000). inhibition, % at 10 µM;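 active = inhibition of at least 40% at 10 µM in the primary screen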;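 also: plate controls were DMSO with enzyme for no effect and no enzyme wells for full effect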
Active calls of the source: *; i = inactive; · = not tested or not shown. Shown are actives, neighbours in structure and some others; about 0.79% of the full set was active somewhere.

SMILES | mIAP activ | hIAP block | hIAP act | bIAP inh | bIAP activator | mIAP block
O=C(Nc1ccc(Br)cc1)Nc1ccccc1Cl | 2* | -9 | 1.1 | · | · | -100
Cc1ccc(SCC(=O)Nc2ccc(N3CCN(C)CC3)c(F)c2)c(C)c1 | 0.58 | -3 | 1 | -28 | 1.3 | 42*
O=C(O)COc1ccc2c3c(c(=O)oc2c1)CCCC3 | 1 | 0 | 1 | -4 | 1 | -2
CC(C)COc1ccc(CSCCNC(=S)Nc2ccccc2)cc1 | 2.4* | -3 | 1 | 43 | 0.6 | -144
CCC(=O)N1CCc2cc(S(=O)(=O)N3CCN(c4cc(Cl)ccc4C)CC3)ccc21 | 1.1 | -8 | 1.1 | · | · | -9
CCC(C(=O)NC1CCCC1)N(Cc1cccs1)C(=O)Cn1nnc(-c2ccc(OC)c(OC)c2)n1 (stereo unspecified) | 2.1* | -29 | 1.3 | 6 | 0.9 | -109
O=C(O)Cc1ccc(O)c(O)c1 | 0.4 | 15 | 0.85 | · | · | 60*
CCC(=O)OCCNc1cc(SCCC(=O)OC)c2nonc2c1[N+](=O)[O-] | 0.88 | -4 | 1 | 14 | 0.9 | 12
O=S(=O)(NCC(c1cccs1)N1CCc2ccccc2C1)c1ccccc1 (stereo unspecified) | 1.1 | -16 | 1.2 | · | · | -9
COc1ccccc1C(=O)NC(=O)COC(=O)c1ccc(C)o1 | 0.92 | 8 | 0.92 | · | · | 8
COc1ccc(-c2cc(C(F)(F)F)n3ncc(C(=O)N4CCCCC4c4cccnc4)c3n2)cc1 (stereo unspecified) | 1.1 | 5 | 0.95 | -9 | 1.1 | -6
C[C@H](CO)N1C[C@H](C)[C@@H](CN(C)C(=O)Nc2ccccc2)Oc2ccc(NC(=O)NC3CCCCC3)cc2C1=O | 2.1* | -1 | 1 | · | · | -108
Cc1ccc(C)c(CN2CCC(CNC(=O)CCc3nnc4ccc(N5CCCCC5)nn34)CC2)c1 | 1 | 5 | 0.95 | · | · | 0
COc1cccc(NC(=O)Nc2cc(Cl)ccc2C)c1 | 2.2* | 16 | 0.84 | -16 | 1.2 | -123
CCOP(=O)(OCC)C(NC(=O)Nc1ccc(Cl)c(Cl)c1)C(N)=O (stereo unspecified) | 1.1 | 7 | 0.93 | · | 0.4 | -12
Cc1cc(OCCCCCn2ccnc2)cc(C)c1Cl | 1.1 | -53 | 1.5 | i | 68* | -11
CC(C)OC(=O)c1sc2nc(-c3ccccc3)ccc2c1N | 1.2 | -34 | 1.3 | -10 | 1.1 | -22
O=C(Nc1ccc(F)cc1F)Nc1csc2ccccc12 | 2.3* | 4 | 0.96 | · | · | -128
Cc1ccc(CN2CCC(CNC(=O)Nc3ccccc3F)CC2)cc1 | 1.3 | -8 | 1.1 | · | · | -32
S=C(NCCc1ccccc1)Nc1ccccc1Cl | 0.98 | 4 | 0.96 | -14 | 1.1 | 2
C=C(C)Cn1c(=O)c2c(nc3n2CC(C)CN3Cc2ccccc2)n(C)c1=O (stereo unspecified) | 1 | -5 | 1 | · | · | -1
CCCN(CCC)C(=O)CSc1nc2n[nH]c(C)c2c(=N)n1-c1ccc(OCC)cc1 | 1.1 | 10 | 0.9 | -111 | 2.1* | -8
CC1CCN(C(=O)CN2C(=O)NC3(CCC(C)CC3)C2=O)CC1 (stereo unspecified) | 0.99 | -2 | 1 | · | · | 1
COc1ccc(C[C@H]2CN3C(=NC[C@@H]3C(C)C)N2CCNC(=O)CCC2CCCCC2)cc1 | 1 | 14 | 0.85 | -15 | 1.1 | -2
c1ccc2c(c1)CCN(c1ncnc3c1[nH]c1ccccc13)C2 | 1.3 | -3 | 1 | -113 | 2.1* | -26
SMILES | mIAP activ | hIAP block | hIAP act | bIAP inh | bIAP activator | mIAP block
CCN1CCN(CCCNC(=O)CCC(=O)N2CCOc3ccccc32)CC1 | 1.2 | 2 | 0.98 | · | · | -20
COc1cccc(CNC(=O)CSCc2cnn(-c3ccccc3)c2-n2cccc2)c1OC | 1 | -22 | 1.2 | -131 | 2.3* | -2
CC1=CC(C)(C)N2C(=O)C3(N=C(N)NC(Nc4ccccc4)=N3)c3cc(C)cc1c32 (stereo unspecified) | 2.2* | 2 | 0.98 | -134 | 2.3* | -121
O=C1S/C(=C\C=C\c2ccco2)C(=O)N1c1ccc(O)cc1 | 0.2 | 1 | 0.99 | -59 | 1.6 | 80*
C[C@@H](NC(=O)/C(C#N)=C/c1ccc(O)c(O)c1)c1ccccc1 | 0.76 | 32 | 0.68 | · | · | 24
CCOC(=O)c1ccc(NC(=O)NC2CC3CCC(C2)N3Cc2nnnn2Cc2ccco2)cc1 (stereo unspecified) | 2.2* | -53 | 1.5 | -27 | 1.3 | -124
O=C(O)CCCCCn1c(O)c(C=C2N=c3ccccc3=N2)sc1=S | 0.6 | -30 | 1.3 | 24 | 0.8 | 40*
O=C(CN(C(=O)Cn1nnc(-c2ccccc2F)n1)c1cccc2c1CCCC2)NCc1ccccc1 | 1.5 | -2 | 1 | -121 | 2.2* | -51
CC(=O)NC(=S)Nc1ccc(NC(=S)NC(=O)/C=C/c2ccco2)cc1 | 0.85 | 10 | 0.91 | · | · | 15
CCOC(=O)/C(C#N)=C/C=C1\C=Cc2ccccc2N1CC | 0.56 | 31 | 0.69 | -2 | 1 | 44*
Cc1cc(C(=O)Nc2c(C)nn(Cc3ccc(F)cc3)c2C)on1 | 0.99 | -8 | 1.1 | -4 | 1 | 1
COc1cc([C@H]2c3[nH]c4ccccc4c3C[C@H]3C(=O)N4[C@@H](c5cc(OC)c(OC)c(OC)c5)c5[nH]c6ccccc6c5C[C@H]4C(=O)N23)cc(OC)c1OC | 3.8* | -9 | 1.1 | 36 | 0.6 | -276
COc1cc(C(=O)N2CCN(C(=O)CC(C)C)CC2)cc(OC)c1OC | 0.6 | -7 | 1.1 | 0 | 1 | 40*
Oc1ccc(/C=N/NC(=S)Nc2cccnc2)cc1O | 0.21 | 28 | 0.72 | -18 | 1.2 | 79*
Cc1ccc(N2CCN(C(=O)CCc3nc4ccccc4[nH]3)CC2)c(C)c1 | 1.4 | -6 | 1.1 | -166 | 2.7* | -41
O=C(Nc1cccc(Cl)c1)C1CCCCC1 | 1 | 1 | 0.99 | · | · | -1
S=C(Nc1ccc(Cl)cc1)NC1CC2CCCC(C1)N2C1CC1 (stereo unspecified) | 2.6* | -12 | 1.1 | -19 | 1.2 | -164
Cn1c(SCC(=O)Nc2ccc(NC(=O)c3cccc(F)c3)cc2)nnc1-c1ccncc1 | 0.93 | 6 | 0.94 | · | · | 7
S=C(NCCC(c1ccccc1)c1ccccc1)Nc1ccccc1Cl | 6* | 6 | 0.94 | -66 | 1.7 | -499
C[C@H](CO)N1C[C@H](C)[C@@H](CN(C)C(=O)Nc2ccc(C(F)(F)F)cc2)Oc2ccc(NC(=O)NC3CCCCC3)cc2C1=O | 3.1* | -24 | 1.2 | · | · | -212
CC(C)c1ccc(NC(=O)C(c2ccc3c(c2)OCO3)N2CCN(C(=O)c3ccco3)CC2)cc1 (stereo unspecified) | 2.1* | -8 | 1.1 | -56 | 1.6 | -107
CC(SC1=NCCN1S(=O)(=O)c1ccccc1)c1ccccc1 (stereo unspecified) | 0.92 | 20 | 0.8 | · | · | 8
